Test results as given in ChEMBL document CHEMBL3045677, “Sulfonamide-1,2,4-thiadiazole derivatives as antifungal and antibacterial agents: synthesis, biological evaluation, lipophilicity, and conformational studies” (2010).
Converted amounts (≈) assume the structure as drawn.

Key:
Fulvia fulva = test: Antifungal activity against Passalora fulva TK5318 at 28 degC measured after 72 hr by microdilution method; type: functional; details: TK5318, 72 h
Summary of the method: (§1)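 Fungi were kept on malt agar at 4 °C. Spores were washed off with sterile 0.85% saline containing 0.1% Tween 80 and adjusted to about 1.0×10⁵ per well. Compounds were dissolved in DMSO (1 mg/ml stock) and serially diluted in malt broth with inoculum in 96-well plates, 72 h at 28 °C, for MIC. MFC came from subculture into fresh broth for a further 72 h at 28 °C.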

Aspergillus versicolor = test: Antifungal activity against Aspergillus versicolor ATCC 11730 at 28 degC measured after 72 hr by microdilution method; type: functional; details: ATCC 11730, 72 h; summary of the method: as §1
Aspergillus flavus = test: Antifungal activity against Aspergillus flavus ATCC 9643 at 28 degC measured after 72 hr by microdilution method; type: functional; details: ATCC 9643, 72 h; summary of the method: as §1
Aspergillus niger = test: Antifungal activity against Aspergillus niger ATCC 6275 at 28 degC measured after 72 hr by microdilution method; type: functional; details: ATCC 6275, 72 h; summary of the method: as §1
Trichoderma viride = test: Antifungal activity against Hypocrea rufa IAM 5061 at 28 degC measured after 72 hr by microdilution method; type: functional; details: IAM 5061, 72 h; summary of the method: as §1
Aspergillus fumigatus = test: Antifungal activity against plant isolate Aspergillus fumigatus at 28 degC measured after 72 hr by microdilution method; type: functional; summary of the method: as §1
Penicillium ochrochloron = test: Antifungal activity against Penicillium ochrochloron ATCC 9112 at 28 degC measured after 72 hr by microdilution method; type: functional; details: ATCC 9112, 72 h; summary of the method: as §1
Talaromyces funiculosus = test: Antifungal activity against Talaromyces funiculosus ATCC 36839 at 28 degC measured after 72 hr by microdilution method; type: functional; details: ATCC 36839, 72 h; summary of the method: as §1
Listeria monocytogenes [1] = test: Antibacterial activity against Listeria monocytogenes NCTC 7973 at […] degC measured after 72 hr by microdilution method; type: functional; details: NCTC 7973, 72 h
Summary of the method: (§2)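 Bactericidal endpoint: after the 24 h broth microdilution (1.0×10⁴ CFU per well, LB broth, […] °C), wells were serially subcultured into plates of fresh broth and incubated a further 72 h. MBC was the lowest concentration with no visible growth, taken as 99.5% killing of the original inoculum.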

Proteus mirabilis [2] = test: Antibacterial activity against Proteus mirabilis at […] degC measured after 72 hr by microdilution method; type: functional; summary of the method: as §2
Salmonella typhimurium [3] = test: Antibacterial activity against Salmonella enterica subsp. enterica serovar TyphimuriumATCC 13311 at […] degC measured after 72 hr by microdilution method; type: functional, Salmonella enterica subsp. enterica serovar Typhimurium; details: ATCC 13311, 72 h; summary of the method: as §2
Pseudomonas aeruginosa [4] = test: Antibacterial activity against Pseudomonas aeruginosa ATCC 27853 at […] degC measured after 72 hr by microdilution method; type: functional; details: ATCC 27853, 72 h; summary of the method: as §2
Escherichia coli [5] = test: Antibacterial activity against Escherichia coli ATCC 35210 at […] degC measured after 72 hr by microdilution method; type: functional; details: ATCC 35210, 72 h; summary of the method: as §2
Staphylococcus aureus [6] = test: Antibacterial activity against Staphylococcus aureus ATCC 6538 at […] degC measured after 72 hr by microdilution method; type: functional; details: ATCC 6538, 72 h; summary of the method: as §2
Micrococcus flavus [7] = test: Antibacterial activity against Micrococcus flavus ATCC 10240 at […] degC measured after 72 hr by microdilution method; type: functional; details: ATCC 10240, 72 h; summary of the method: as §2
Bacillus cereus [8] = test: Antibacterial activity against clinical isolate Bacillus cereus at […] degC measured after 72 hr by microdilution method; type: functional; summary of the method: as §2
Listeria monocytogenes [9] = test: Antibacterial activity against Listeria monocytogenes NCTC 7973 at […] degC measured after 24 hr by microdilution method; type: functional; details: NCTC 7973, 24 h
Summary of the method: (§3)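 Bacteria suspended in sterile saline at 1.0×10⁵ CFU/ml and added at 1.0×10⁴ CFU per well to LB broth with compound (1 mg/ml) in 96-well plates. Incubated 24 h at […] °C. MIC was the lowest concentration without visible growth under a binocular microscope. OD 655 nm was read against a blank and a positive control.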

Salmonella typhimurium [10] = test: Antibacterial activity against Salmonella enterica subsp. enterica serovar Typhimurium ATCC 13311 at […] degC measured after 24 hr by microdilution method; type: functional; details: ATCC 13311, 24 h; summary of the method: as §3
Pseudomonas aeruginosa [11] = test: Antibacterial activity against Pseudomonas aeruginosa ATCC 27853 at […] degC measured after 24 hr by microdilution method; type: functional; details: ATCC 27853, 24 h; summary of the method: as §3
Proteus mirabilis [12] = test: Antibacterial activity against Proteus mirabilis at […] degC measured after 24 hr by microdilution method; type: functional; summary of the method: as §3
Escherichia coli [13] = test: Antibacterial activity against Escherichia coli ATCC 35210 at […] degC measured after 24 hr by microdilution method; type: functional; details: ATCC 35210, 24 h; summary of the method: as §3
Staphylococcus aureus [14] = test: Antibacterial activity against Staphylococcus aureus ATCC 6538 at […] degC measured after 24 hr by microdilution method; type: functional; details: ATCC 6538, 24 h; summary of the method: as §3
Bacillus cereus [15] = test: Antibacterial activity against clinical isolate Bacillus cereus at […] degC measured after 24 hr by microdilution method; type: functional; summary of the method: as §3
Micrococcus flavus [16] = test: Antibacterial activity against Micrococcus flavus ATCC 10240 at […] degC measured after 24 hr by microdilution method; type: functional; details: ATCC 10240, 24 h; summary of the method: as §3

| MIC (Fulvia fulva) | MIC (Aspergillus versicolor) | MIC (Aspergillus flavus) | MIC (Aspergillus niger) | MIC (Trichoderma viride) | MIC (Penicillium ochrochloron) | MIC (Talaromyces funiculosus) | SMILES | MFC (Fulvia fulva) | MFC (Aspergillus versicolor) | MFC (Aspergillus flavus) | MFC (Aspergillus niger) | MFC (Trichoderma viride) | MFC (Aspergillus fumigatus) | MIC (Aspergillus fumigatus) | MFC (Penicillium ochrochloron) | MFC (Talaromyces funiculosus) | MBC (Listeria monocytogenes [1]) | MBC (Proteus mirabilis [2]) | MBC (Salmonella typhimurium [3]) | MBC (Pseudomonas aeruginosa [4]) | further results |
| --- | --- | --- | --- | --- | --- | --- | --- | --- | --- | --- | --- | --- | --- | --- | --- | --- | --- | --- | --- | --- | --- |
| 10.9 µM (≈ 5.02 µg/mL) | 21.7 µM (≈ 9.99 µg/mL) | 21.7 µM (≈ 9.99 µg/mL) | 21.7 µM (≈ 9.99 µg/mL) | 10.9 µM (≈ 5.02 µg/mL) | 21.7 µM (≈ 9.99 µg/mL) | 21.7 µM (≈ 9.99 µg/mL) | COc1cc(Cc2nnc(Nc3ccccc3)s2)c(S(=O)(=O)N2CCCC2)cc1OC | 21.7 µM (≈ 9.99 µg/mL) | 43.4 µM (≈ 20 µg/mL) | 43.4 µM (≈ 20 µg/mL) | 43.4 µM (≈ 20 µg/mL) | 21.7 µM (≈ 9.99 µg/mL) | 43.4 µM (≈ 20 µg/mL) | 21.7 µM (≈ 9.99 µg/mL) | 43.4 µM (≈ 20 µg/mL) | 43.4 µM (≈ 20 µg/mL) | 43.4 µM (≈ 20 µg/mL) | 43.4 µM (≈ 20 µg/mL) | 21.7 µM (≈ 9.99 µg/mL) | 43.4 µM (≈ 20 µg/mL) | MBC (Escherichia coli [5]): 43.4 µM (≈ 20 µg/mL); MBC (Staphylococcus aureus [6]): 43.4 µM (≈ 20 µg/mL); MBC (Micrococcus flavus [7]): 21.7 µM (≈ 9.99 µg/mL); MBC (Bacillus cereus [8]): 21.7 µM (≈ 9.99 µg/mL); MIC (Listeria monocytogenes [9]): 21.7 µM (≈ 9.99 µg/mL); MIC (Salmonella typhimurium [10]): 10.9 µM (≈ 5.02 µg/mL); MIC (Pseudomonas aeruginosa [11]): 21.7 µM (≈ 9.99 µg/mL); MIC (Proteus mirabilis [12]): 21.7 µM (≈ 9.99 µg/mL); MIC (Escherichia coli [13]): 21.7 µM (≈ 9.99 µg/mL); MIC (Staphylococcus aureus [14]): 21.7 µM (≈ 9.99 µg/mL); MIC (Bacillus cereus [15]): 10.9 µM (≈ 5.02 µg/mL); MIC (Micrococcus flavus [16]): 10.9 µM (≈ 5.02 µg/mL) |
| 10.1 µM (≈ 5 µg/mL) | 20.2 µM (≈ 10 µg/mL) | 20.2 µM (≈ 10 µg/mL) | 20.2 µM (≈ 10 µg/mL) | 10.1 µM (≈ 5 µg/mL) | 20.2 µM (≈ 10 µg/mL) | 10.1 µM (≈ 5 µg/mL) | COc1cc(Cc2nnc(Nc3ccc(Cl)cc3)s2)c(S(=O)(=O)N2CCCC2)cc1OC | 20.2 µM (≈ 10 µg/mL) | 40.4 µM (≈ 20 µg/mL) | 40.4 µM (≈ 20 µg/mL) | 40.4 µM (≈ 20 µg/mL) | 20.2 µM (≈ 10 µg/mL) | 40.4 µM (≈ 20 µg/mL) | 20.2 µM (≈ 10 µg/mL) | 40.4 µM (≈ 20 µg/mL) | 20.2 µM (≈ 10 µg/mL) | 40.4 µM (≈ 20 µg/mL) | 40.4 µM (≈ 20 µg/mL) | 20.2 µM (≈ 10 µg/mL) | 40.4 µM (≈ 20 µg/mL) | MBC (Escherichia coli [5]): 40.4 µM (≈ 20 µg/mL); MBC (Staphylococcus aureus [6]): 40.4 µM (≈ 20 µg/mL); MBC (Micrococcus flavus [7]): 40.4 µM (≈ 20 µg/mL); MBC (Bacillus cereus [8]): 40.4 µM (≈ 20 µg/mL); MIC (Listeria monocytogenes [9]): 40.4 µM (≈ 20 µg/mL); MIC (Salmonella typhimurium [10]): 10.1 µM (≈ 5 µg/mL); MIC (Pseudomonas aeruginosa [11]): 20.2 µM (≈ 10 µg/mL); MIC (Proteus mirabilis [12]): 20.2 µM (≈ 10 µg/mL); MIC (Escherichia coli [13]): 15.2 µM (≈ 7.52 µg/mL); MIC (Staphylococcus aureus [14]): 20.2 µM (≈ 10 µg/mL); MIC (Bacillus cereus [15]): 20.2 µM (≈ 10 µg/mL); MIC (Micrococcus flavus [16]): 20.2 µM (≈ 10 µg/mL) |
| 9.9 µM (≈ 5.01 µg/mL) | 19.8 µM (≈ 10 µg/mL) | 19.8 µM (≈ 10 µg/mL) | 19.8 µM (≈ 10 µg/mL) | 9.9 µM (≈ 5.01 µg/mL) | 19.8 µM (≈ 10 µg/mL) | 9.9 µM (≈ 5.01 µg/mL) | COc1cc(Cc2nnc(Nc3ccc([N+](=O)[O-])cc3)s2)c(S(=O)(=O)N2CCCC2)cc1OC | 19.8 µM (≈ 10 µg/mL) | 39.6 µM (≈ 20 µg/mL) | 39.6 µM (≈ 20 µg/mL) | 39.6 µM (≈ 20 µg/mL) | 19.8 µM (≈ 10 µg/mL) | 19.8 µM (≈ 10 µg/mL) | 9.9 µM (≈ 5.01 µg/mL) | 39.6 µM (≈ 20 µg/mL) | 19.8 µM (≈ 10 µg/mL) | 39.6 µM (≈ 20 µg/mL) | 79.2 µM (≈ 40 µg/mL) | 79.2 µM (≈ 40 µg/mL) | 39.6 µM (≈ 20 µg/mL) | MBC (Escherichia coli [5]): 39.6 µM (≈ 20 µg/mL); MBC (Staphylococcus aureus [6]): 39.6 µM (≈ 20 µg/mL); MBC (Micrococcus flavus [7]): 39.6 µM (≈ 20 µg/mL); MBC (Bacillus cereus [8]): 39.6 µM (≈ 20 µg/mL); MIC (Listeria monocytogenes [9]): 19.8 µM (≈ 10 µg/mL); MIC (Salmonella typhimurium [10]): 39.6 µM (≈ 20 µg/mL); MIC (Pseudomonas aeruginosa [11]): 19.8 µM (≈ 10 µg/mL); MIC (Proteus mirabilis [12]): 39.6 µM (≈ 20 µg/mL); MIC (Escherichia coli [13]): 19.8 µM (≈ 10 µg/mL); MIC (Staphylococcus aureus [14]): 19.8 µM (≈ 10 µg/mL); MIC (Bacillus cereus [15]): 19.8 µM (≈ 10 µg/mL); MIC (Micrococcus flavus [16]): 19.8 µM (≈ 10 µg/mL) |
